Test results taken from ChEMBL document CHEMBL4422662, “Chemical Control of Mammalian Circadian Behavior through Dual Inhibition of Casein Kinase Iα and δ” (J Med Chem, 2019).
The source made the active and inactive calls. The rule behind the calls is not given here.

Assays:
[1] = target: T1, Casein kinase I isoform alpha/delta (Homo sapiens) (UniProt P48730+P48729); assay: Inhibition of CK1alpha/CK1delta in human U2OS cells co-expressing Bmal1-dLuc assessed as modulation circadian clock by measuring drug level causing 1 hr circadian period lengthening measured every 100 mins by luminescence assay; format: cell-based
T1 sequence (P48729 whole entry, looked up, canonical isoform): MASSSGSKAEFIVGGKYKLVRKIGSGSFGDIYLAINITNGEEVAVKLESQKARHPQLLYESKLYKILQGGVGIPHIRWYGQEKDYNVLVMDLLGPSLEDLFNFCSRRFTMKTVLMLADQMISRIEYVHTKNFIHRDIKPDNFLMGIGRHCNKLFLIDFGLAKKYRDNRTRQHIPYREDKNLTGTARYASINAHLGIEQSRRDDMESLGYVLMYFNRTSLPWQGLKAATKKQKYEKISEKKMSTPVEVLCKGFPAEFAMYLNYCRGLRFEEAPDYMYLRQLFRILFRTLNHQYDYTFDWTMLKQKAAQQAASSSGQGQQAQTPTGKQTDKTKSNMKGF
T1 sequence (P48730 whole entry, looked up, canonical isoform): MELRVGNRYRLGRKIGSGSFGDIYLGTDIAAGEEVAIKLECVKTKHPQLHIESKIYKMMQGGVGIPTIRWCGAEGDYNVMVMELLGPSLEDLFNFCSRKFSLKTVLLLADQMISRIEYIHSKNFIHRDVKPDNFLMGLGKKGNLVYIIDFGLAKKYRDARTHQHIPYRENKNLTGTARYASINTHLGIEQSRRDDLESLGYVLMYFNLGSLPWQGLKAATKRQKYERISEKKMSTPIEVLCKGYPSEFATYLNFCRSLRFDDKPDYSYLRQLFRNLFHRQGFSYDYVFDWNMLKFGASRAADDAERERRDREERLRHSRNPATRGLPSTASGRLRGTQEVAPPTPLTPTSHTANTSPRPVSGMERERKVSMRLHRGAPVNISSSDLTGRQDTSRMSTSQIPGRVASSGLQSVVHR
Procedure, shortened: (§1)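 Bmal1-dLuc U2OS cells seeded at 2000 per well and grown 2 days in DMEM/10% FBS. Explant medium with 1 mM luciferin, 10 mM HEPES and 2% B27 (pH 7.2) added, with compounds at 8 μM to 1 nM (3-fold dilutions, final 0.7% DMSO). Luminescence read every 100 min. Period obtained by curve fitting, excluding the first 20 h. Value is the concentration giving the stated lengthening; mean of at least two independent determinations.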

[2] = target: T1, Casein kinase I isoform alpha/delta (Homo sapiens); assay: Inhibition of CK1alpha/CK1delta in human U2OS cells co-expressing Bmal1-dLuc assessed as modulation circadian clock by measuring drug level causing 5 hrs circadian period lengthening measured every 100 mins by luminescence assay; format: cell-based; procedure, shortened: as §1
[3] = target: T2, Casein kinase I isoform alpha (Homo sapiens, UniProt P48729); assay: Inhibition of recombinant full length human GST-tagged CK1apha expressed in baculovirus at 5 uM using peptide as substrate after 3 hrs by kinase-glo luminescent assay
Target sequence in this assay (P48729 2-337 limits assumed): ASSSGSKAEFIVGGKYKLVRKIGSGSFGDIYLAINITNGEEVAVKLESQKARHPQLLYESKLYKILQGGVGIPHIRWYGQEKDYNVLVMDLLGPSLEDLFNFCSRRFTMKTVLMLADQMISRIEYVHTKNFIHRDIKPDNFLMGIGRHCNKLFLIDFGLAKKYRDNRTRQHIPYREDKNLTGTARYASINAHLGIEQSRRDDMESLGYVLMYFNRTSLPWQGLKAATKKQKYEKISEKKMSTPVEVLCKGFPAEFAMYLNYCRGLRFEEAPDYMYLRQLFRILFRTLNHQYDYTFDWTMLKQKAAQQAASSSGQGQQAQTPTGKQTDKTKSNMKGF

[4] = target: T3, Casein kinase I isoform delta (Homo sapiens, UniProt P48730); assay: Inhibition of recombinant N-terminal human GST-tagged CK1delta (1 to 294 residues) expressed in Escherichia coli at 5 uM using RKKKAEpSVASLTSQCSYSS peptide as substrate after 3 hrs by kinase-glo luminescent assay relative to control
Target sequence in this assay (P48730 whole entry, looked up, the tested form may be a part, canonical isoform): as the sequence (P48730 whole entry, looked up, canonical isoform) above

[5] = target: CDK7/Cyclin H/MNAT1 (Homo sapiens) (UniProt P51946+P50613+P51948); assay: Inhibition of recombinant full length C-terminal human His-tagged CDK7/cyclin H/N-terminal MAT1 expressed in baculovirus expression system at 5 uM using Cdk7/9 peptide as substrate after 3 hrs by kinase-glo luminescent assay relative to control
[6] = target: T2, Casein kinase I isoform alpha; assay: Inhibition of CK1apha (unknown origin) at 5 uM relative to control
Target sequence in this assay (P48729 2-337 limits assumed): as the sequence (P48729 2-337 limits assumed) above

[7] = target: T3, Casein kinase I isoform delta; assay: Inhibition of CK1delta (unknown origin) at 5 uM relative to control
Target sequence in this assay (P48730 whole entry, looked up, the tested form may be a part, canonical isoform): as the sequence (P48730 whole entry, looked up, canonical isoform) above

[8] = target: T4, Casein kinase I isoform alpha-like (Homo sapiens) (UniProt Q8N752); assay: Inhibition of CK1alpha-like protein (unknown origin) at 5 uM relative to control
T4 sequence (whole entry): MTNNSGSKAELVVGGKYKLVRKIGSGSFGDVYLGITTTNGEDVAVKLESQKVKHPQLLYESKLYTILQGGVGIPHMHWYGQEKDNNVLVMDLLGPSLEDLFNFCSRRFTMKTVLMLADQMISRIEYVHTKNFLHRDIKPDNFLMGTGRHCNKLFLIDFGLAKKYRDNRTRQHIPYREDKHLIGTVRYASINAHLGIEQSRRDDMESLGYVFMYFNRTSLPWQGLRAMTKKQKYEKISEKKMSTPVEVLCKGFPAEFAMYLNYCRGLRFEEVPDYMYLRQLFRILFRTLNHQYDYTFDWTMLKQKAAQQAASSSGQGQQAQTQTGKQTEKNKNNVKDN

[9] = target: Casein kinase I isoform epsilon (Homo sapiens) (UniProt P49674); assay: Inhibition of CK1epsilon (unknown origin) at 5 uM relative to control
Casein kinase I isoform epsilon (Homo sapiens), sequence (P49674 whole entry, looked up, canonical isoform): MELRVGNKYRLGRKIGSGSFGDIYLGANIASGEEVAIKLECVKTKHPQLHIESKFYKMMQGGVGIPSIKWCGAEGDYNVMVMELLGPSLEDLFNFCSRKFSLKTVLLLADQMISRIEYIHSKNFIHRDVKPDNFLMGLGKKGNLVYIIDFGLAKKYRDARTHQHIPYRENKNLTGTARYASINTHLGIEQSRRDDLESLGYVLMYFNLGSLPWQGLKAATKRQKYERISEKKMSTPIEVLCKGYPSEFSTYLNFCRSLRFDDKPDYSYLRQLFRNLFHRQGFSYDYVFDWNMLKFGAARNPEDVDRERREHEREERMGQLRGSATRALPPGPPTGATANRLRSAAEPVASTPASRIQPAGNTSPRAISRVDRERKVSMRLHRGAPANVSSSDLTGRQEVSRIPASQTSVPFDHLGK

[10] = target: Cyclin-dependent kinase 7 (Homo sapiens) (UniProt P50613); assay: Inhibition of CDK7 (unknown origin) at 5 uM relative to control
[11] = target: Cyclin-dependent kinase 6 (Homo sapiens) (UniProt Q00534); assay: Inhibition of CDK6 (unknown origin) at 5 uM relative to control
[12] = target: SRSF protein kinase 2 (Homo sapiens) (UniProt P78362); assay: Inhibition of SRPK2 (unknown origin) at 5 uM relative to control
SRSF protein kinase 2 (Homo sapiens), sequence (P78362 whole entry, looked up): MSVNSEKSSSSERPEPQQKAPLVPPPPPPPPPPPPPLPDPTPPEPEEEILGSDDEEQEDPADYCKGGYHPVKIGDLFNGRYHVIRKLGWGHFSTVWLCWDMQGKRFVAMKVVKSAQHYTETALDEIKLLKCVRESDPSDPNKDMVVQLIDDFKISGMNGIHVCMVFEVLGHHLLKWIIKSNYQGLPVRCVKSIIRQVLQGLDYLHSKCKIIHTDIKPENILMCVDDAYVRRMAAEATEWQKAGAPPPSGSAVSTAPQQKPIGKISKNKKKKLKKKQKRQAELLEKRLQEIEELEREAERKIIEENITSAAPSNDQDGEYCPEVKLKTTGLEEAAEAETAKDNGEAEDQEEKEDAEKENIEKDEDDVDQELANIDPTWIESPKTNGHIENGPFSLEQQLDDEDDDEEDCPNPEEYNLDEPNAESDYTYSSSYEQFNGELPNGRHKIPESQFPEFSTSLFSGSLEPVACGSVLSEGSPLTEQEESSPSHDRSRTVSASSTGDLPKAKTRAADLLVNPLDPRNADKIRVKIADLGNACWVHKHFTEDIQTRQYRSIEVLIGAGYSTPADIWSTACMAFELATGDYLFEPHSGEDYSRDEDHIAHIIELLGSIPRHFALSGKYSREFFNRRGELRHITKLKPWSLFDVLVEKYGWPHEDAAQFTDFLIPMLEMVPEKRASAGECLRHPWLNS

[13] = target: SRSF protein kinase 1 (Homo sapiens) (UniProt Q96SB4); assay: Inhibition of SRPK1 (unknown origin) at 5 uM relative to control
[14] = target: Dual specificity protein kinase CLK2 (Homo sapiens) (UniProt P49760); assay: Inhibition of CLK2 (unknown origin) at 5 uM relative to control
Mus musculus [15] = assay: Modulation of circadian rhythms in C57BL/6J mouse assessed as lengthening of time period of circadian behavior at 5 mM administered via infusion using osmotic pump by passive infrared sensor analysis; format: functional
Procedure, shortened: (§2)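 Male C57BL/6J mice, 8 weeks old, entrained to 12 h light:12 h dark and then released into constant darkness. Drug infused continuously into the lateral ventricle by osmotic mini-pump via a stereotaxic cannula (0.2 mm anterior, 1.4 mm lateral, 2.2 mm deep). Artificial cerebrospinal fluid infusion served as control, with buffer infusion afterwards. Movement recorded each minute by passive infrared sensor to derive period.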

Mus musculus [16] = assay: Modulation of circadian rhythms in C57BL/6J mouse assessed as lengthening of time period of circadian behavior at 15 mM administered via infusion using osmotic pump by passive infrared sensor analysis; format: functional; procedure, shortened: as §2
Mus musculus [17] = assay: Reversible modulation of circadian rhythms in C57BL/6J mouse assessed as lengthening of time period of circadian behavior at 5 mM administered via infusion using osmotic pump followed buffer infusion by passive infrared sensor analysis; format: functional, organism-based; procedure, shortened: as §2
[18] = target: T2, Casein kinase I isoform alpha; assay: Inhibition of recombinant full length human GST-tagged CK1apha expressed in baculovirus using peptide as substrate after 3 hrs by kinase-glo luminescent assay
Procedure, shortened: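 Reaction held 1 ng/μL CKIα and 50 μM CKI peptide substrate in CKI buffer (40 mM Tris, 10 mM MgCl2, 0.5 mM DTT, 0.1 mg/mL BSA, pH 7.5). Final 5% DMSO from compound. Started with ATP (final 5 μM). Ran 3 h at 30 °C, then Kinase-Glo reagent added and luminescence recorded.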
Target sequence in this assay (P48729 whole entry, the tested form may be a part, canonical isoform): as the sequence (P48729 whole entry, looked up, canonical isoform) above

[19] = target: T5, Cyclin-dependent kinase 2 (Homo sapiens, UniProt P24941); assay: Inhibition of CDK2 (unknown origin) after 3 hrs by kinase-glo luminescent assay relative to control
[20] = target: T3, Casein kinase I isoform delta; assay: Inhibition of recombinant N-terminal human GST-tagged CK1delta (1 to 294 residues) expressed in Escherichia coli using RKKKAEpSVASLTSQCSYSS peptide as substrate after 3 hrs by kinase-glo luminescent assay relative to control
Procedure, shortened: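 CKI buffer: 40 mM Tris, 10 mM MgCl2, 0.5 mM DTT, 0.1 mg/mL BSA, pH 7.5. Compound added first (final 5% DMSO), then ATP to a final 5 μM. Incubated 30 °C for 3 h; remaining ATP read by Kinase-Glo luminescence.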
Target sequence in this assay (P48730 whole entry, the tested form may be a part, canonical isoform): as the sequence (P48730 whole entry, looked up, canonical isoform) above

CDK7/Cyclin H/MNAT1 = CDK7/Cyclin H/MNAT1 (Homo sapiens, UniProt P50613); assay: Inhibition of recombinant full length C-terminal human His-tagged CDK7/cyclin H/N-terminal MAT1 expressed in baculovirus expression system using Cdk7/9 peptide as substrate after 3 hrs by kinase-glo luminescent assay relative to control
CDK7/Cyclin H/MNAT1, sequence (P51946 whole entry): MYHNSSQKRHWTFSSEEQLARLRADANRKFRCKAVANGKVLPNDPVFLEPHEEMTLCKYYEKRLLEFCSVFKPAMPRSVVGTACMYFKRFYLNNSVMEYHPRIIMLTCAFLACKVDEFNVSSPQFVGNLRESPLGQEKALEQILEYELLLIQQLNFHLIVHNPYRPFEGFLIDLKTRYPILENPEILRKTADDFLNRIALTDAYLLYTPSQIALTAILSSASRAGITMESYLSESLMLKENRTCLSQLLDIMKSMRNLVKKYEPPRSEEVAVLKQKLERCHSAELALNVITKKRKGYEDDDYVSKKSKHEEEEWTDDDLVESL
CDK7/Cyclin H/MNAT1, sequence (P50613 whole entry): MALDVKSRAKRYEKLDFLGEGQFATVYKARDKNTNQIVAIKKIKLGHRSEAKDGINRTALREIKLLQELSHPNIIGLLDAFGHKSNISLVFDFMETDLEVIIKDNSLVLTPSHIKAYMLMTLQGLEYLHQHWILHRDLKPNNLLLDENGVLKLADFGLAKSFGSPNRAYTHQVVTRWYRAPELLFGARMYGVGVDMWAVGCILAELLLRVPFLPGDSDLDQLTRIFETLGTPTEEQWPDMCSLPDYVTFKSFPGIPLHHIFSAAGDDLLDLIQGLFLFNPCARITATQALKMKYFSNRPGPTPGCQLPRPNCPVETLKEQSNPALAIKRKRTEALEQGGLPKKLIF
CDK7/Cyclin H/MNAT1, sequence (P51948 whole entry, further chain): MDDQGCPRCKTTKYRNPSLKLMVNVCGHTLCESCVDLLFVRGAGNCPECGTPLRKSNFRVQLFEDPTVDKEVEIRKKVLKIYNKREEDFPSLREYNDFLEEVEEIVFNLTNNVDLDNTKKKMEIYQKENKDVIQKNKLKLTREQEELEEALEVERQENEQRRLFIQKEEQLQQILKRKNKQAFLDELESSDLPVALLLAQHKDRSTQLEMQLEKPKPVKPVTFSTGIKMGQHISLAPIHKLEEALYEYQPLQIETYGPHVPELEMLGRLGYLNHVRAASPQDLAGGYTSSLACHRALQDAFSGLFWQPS
Procedure, shortened: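 CDK7 used at 5 ng/μL with 100 μM Cdk7/9 peptide substrate in CKI buffer (40 mM Tris, 10 mM MgCl2, 0.5 mM DTT, 0.1 mg/mL BSA, pH 7.5). ATP start at final 5 μM, 30 °C for 3 h, Kinase-Glo luminescence read-out.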

[21] = target: T6, Mitogen-activated protein kinase 1 (Homo sapiens, UniProt P28482); assay: Inhibition of N-terminal GST-tagged recombinant full-length human MAPK1 expressed in Escherichia coli using MBP1 as substrate after 3 hrs by kinase-glo luminescent assay relative to control
T6 sequence (P28482 whole entry): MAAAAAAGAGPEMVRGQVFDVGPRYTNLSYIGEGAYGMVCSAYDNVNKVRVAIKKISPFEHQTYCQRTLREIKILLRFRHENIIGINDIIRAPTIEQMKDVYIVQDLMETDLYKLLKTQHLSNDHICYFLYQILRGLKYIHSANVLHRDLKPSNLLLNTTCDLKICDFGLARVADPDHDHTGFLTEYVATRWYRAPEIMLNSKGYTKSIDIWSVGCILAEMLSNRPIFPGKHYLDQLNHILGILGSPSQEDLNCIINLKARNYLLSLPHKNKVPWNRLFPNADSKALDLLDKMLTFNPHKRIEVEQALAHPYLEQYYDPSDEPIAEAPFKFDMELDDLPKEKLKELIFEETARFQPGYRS
Procedure, shortened: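 MAPK1 assayed as ERK2 at 1.5 ng/μL with 0.8 μg/μL MBP. ERK buffer: 50 mM Tris, 10 mM MgCl2, 0.5 mM DTT, 1 mM EGTA, pH 7.5. Compound at final 5% DMSO, then ATP (final 5 μM). Incubated 3 h at 30 °C; Kinase-Glo luminescence.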

[22] = target: T5, Cyclin-dependent kinase 2; assay: Inhibition of CDK2 (unknown origin) at 5 uM after 3 hrs by kinase-glo luminescent assay relative to control
[23] = target: T6, Mitogen-activated protein kinase 1; assay: Inhibition of N-terminal GST-tagged recombinant full-length human MAPK1 expressed in Escherichia coli at 5 uM using MBP as substrate after 3 hrs by kinase-glo luminescent assay relative to control
Mus musculus [24] = assay: Modulation of circadian rhythms in C57BL/6J mouse assessed as lengthening of time period of circadian behavior at 1 mM administered via infusion using osmotic pump by passive infrared sensor analysis; format: functional; procedure, shortened: as §2
Mus musculus [25] = assay: Modulation of circadian rhythms in C57BL/6J mouse assessed as lengthening of time period of circadian behavior at 3 mM administered via infusion using osmotic pump by passive infrared sensor analysis; format: functional; procedure, shortened: as §2

Row | Structure (SMILES) | EC [1] | EC [2] | other results
1 | CC(C1CC1)n1cnc2c(NCc3cccc(C(F)(F)F)c3)nc(NCCN(C)C)nc21 (centres undefined) | 0.022 µM | 0.32 µM | inhibition [3]: Active; inhibition [4]: Active; inhibition [5]: Active; inhibition [6]: > 50%; inhibition [7]: > 50%; inhibition [8]: > 50%; inhibition [9]: > 50%; inhibition [10]: > 50%; inhibition [11]: > 50%; inhibition [12]: Active; inhibition [13]: Active; inhibition [14]: Active; Time (Mus musculus [15]): 0.15 h; Time (Mus musculus [16]): 0.15 h; Activity (Mus musculus [17]): Active; IC50 [18]: 1.8 µM; IC50 [19]: 37 µM; IC50 [20]: 3.6 µM; IC50 (CDK7/Cyclin H/MNAT1): 2.4 µM; IC50 [21]: 850 µM
2 | CC(C1CC1)n1cnc2c(N(C)Cc3cccc(C(F)(F)F)c3)nc(NCCN(C)C)nc21 (centres undefined) | inactive | inactive | –
3 | CC[C@H](CO)Nc1nc(NCc2ccccc2)c2ncn(C(C)C)c2n1 | 0.96 µM | 9 µM | –
4 | CC(=O)N1CCN(c2nc(NCc3cccc(C(F)(F)F)c3)c3ncn(C(C)C)c3n2)CC1 | 1.03 µM | 5.7 µM | –
5 | CC(C)n1cnc2c(NCc3cccc(C(F)(F)F)c3)nc(NCCN)nc21 | 0.58 µM | 5.23 µM | –
6 | CC(C)n1cnc2c(NCc3cccc(C(F)(F)F)c3)nc(N3CCN(C)CC3)nc21 | 0.9 µM | 3.66 µM | –
7 | CC[C@H](CO)Nc1nc(NCc2cccc(C(F)(F)F)c2)c2ncn(C(C)C)c2n1 | 0.38 µM | 3.76 µM | –
8 | CC(C)n1cnc2c(NCc3cccc(C(F)(F)F)c3)ncnc21 | 0.39 µM | 3.4 µM | inhibition [3]: > 30%; inhibition [4]: > 30%; inhibition [22]: > 30%; inhibition [5]: > 30%; inhibition [23]: > 30%; Time (Mus musculus [24]): 0.05 h; Time (Mus musculus [25]): 0.1 h; Time (Mus musculus [15]): 0.1 h; Time (Mus musculus [16]): 0.15 h; IC50 [18]: 12 µM; IC50 [19]: 13 µM; IC50 [20]: 12 µM; IC50 (CDK7/Cyclin H/MNAT1): 32 µM; IC50 [21]: 59 µM
9 | COc1nc(NCc2cccc(C(F)(F)F)c2)c2ncn(C(C)C)c2n1 | 0.32 µM | 2.39 µM | –
10 | CC(C)n1cnc2c(NCc3cccc(C(F)(F)F)c3)nc(NCCN3CCOCC3)nc21 | 1.65 µM | 9.33 µM | –
11 | CC(C)n1cnc2c(NCc3cccc(C(F)(F)F)c3)nc(N3CCCN(C)CC3)nc21 | 0.68 µM | 5.8 µM | –
12 | CC(C1CC1)n1cnc2c(NCc3cccc(C(F)(F)F)c3)ncnc21 (centres undefined) | 0.09 µM | 0.9 µM | –
13 | CC(C)n1cnc2c(NCc3cccc(C(F)(F)F)c3)nc(NCCN(C)C)nc21 | 0.09 µM | 0.9 µM | –
14 | CC(C)n1cnc2c(NCc3cccc(C(F)(F)F)c3)nc(N3CCC(O)CC3)nc21 | 1.98 µM | 10.4 µM | –
15 | CC(C)n1cnc2c(NCc3cccc(C(F)(F)F)c3)nc(NCc3ccccc3)nc21 | inactive | inactive | –
16 | CC(C1CC1)n1cnc2c(OCc3cccc(C(F)(F)F)c3)nc(NCCN(C)C)nc21 (centres undefined) | inactive | inactive | –
17 | COCC1CCCN1c1nc(NCc2cccc(C(F)(F)F)c2)c2ncn(C(C)C)c2n1 (centres undefined) | inactive | inactive | –
18 | CC(C)Oc1nc(NCc2cccc(C(F)(F)F)c2)c2ncn(C(C)C)c2n1 | 0.39 µM | 2.75 µM | –
19 | CCCCOc1nc(NCc2cccc(C(F)(F)F)c2)c2ncn(C(C)C)c2n1 | 6.39 µM | 23.4 µM | –
20 | CC(C)n1cnc2c(NCc3cccc(C(F)(F)F)c3)nc(NC3CC3)nc21 | 1.62 µM | 3.04 µM | –
